Measurements: ChEMBL document CHEMBL1137779, “Discovery of 2-[5-(4-chloro-phenyl)-1-(2,4-dichloro-phenyl)-4-ethyl-1H-pyrazol-3-yl]-1,5,5-trimethyl-1,5-dihydro-imidazol-4-thione (BPR-890) via an active metabolite. A novel, potent and selective cannabinoid-1 receptor inverse agonist with high antiobesity efficacy in DIO mice” (J Med Chem, 2009)
Activity calls are given as the source filed them. No cut-off for these calls is given here.

Tests used:
[1] = target: Cannabinoid receptor 2 (Homo sapiens, UniProt P34972); assay: Displacement of [3H]CP-55940 from human recombinant CB2R expressed in HEK293 cells; type: cell-based
[2] = target: T1, Cannabinoid receptor 1 (Homo sapiens, UniProt P21554); assay: biochemical; type: cell-based, HEK293
[3] = species: Homo sapiens; assay: Selectivity ratio of IC50 for human recombinant CB2R to IC50 for human recombinant CB1R
Outline: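 hCB1- or hCB2-transfected HEK 293 stable clones; purified membranes (0.2-8 μg) incubated with 0.75 nM [3H]CP-55,940 plus test compound in 50 mM Tris-HCl, 5 mM MgCl2, 1 mM EDTA, 0.3% BSA, pH 7.4, 1.5 h at 30 °C. Nonspecific binding with 1 μM CP-55,940. Filtration, bound radioactivity counted; IC50 by nonlinear regression. Mean ± SD of at least three independent experiments.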

[4] = target: T1, Cannabinoid receptor 1; type: cell-based, HEK293
[5] = test system: Rattus norvegicus; assay: Suppression of food intake in Wistar rat spontaneously feeding model at 3 mg/kg, po after 6 hrs
[6] = test system: Brain; assay: Drug level in brain of diet-induced obesity C57BL/6 mouse model at 1 mg/kg, po; type: ADME, organism-based; set-up: dose 1 mg/kg, route oral; conditions: in vivo
[7] = test system: Mus musculus; assay: Induction of weight loss in diet induced obesity C57BL/6 mouse model at 1 mg/kg, po after 29 days relative to control; type: functional
Outline: (§1)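 DIO mice, weight-matched into groups (n = 8/group), given vehicle (10% DMSO/10% Tween 80/80% H2O) or compound by oral gavage once daily for 29 days. Food intake and body weight recorded daily. Read-out is cumulative percentage body-weight change versus vehicle, reported as mean ± standard error.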

[8] = test system: Mus musculus; assay: Induction of weight loss in po dosed diet induced obesity C57BL/6 mouse model assessed as minimum effective dose after 29 days; type: functional; outline: as §1
[9] = test system: Rattus norvegicus; assay: Suppression of food intake in Wistar rat spontaneously feeding model at 0.3 mg/kg, po after 6 hrs
[10] = test system: Mus musculus; assay: Reduction of food intake in diet induced obesity C57BL/6 mouse model at 0.3 mg/kg, po after 29 days; type: functional, organism-based; set-up: dose 0.3 mg/kg
Outline: (§2)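 Weight-matched DIO mice (n = 8/group) gavaged once daily with compound or vehicle (10% DMSO/10% Tween 80/80% H2O) for 29 days. Food consumed and body weight measured daily. Mean ± standard error.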

[11] = test system: Mus musculus; assay: Induction of weight loss in diet induced obesity C57BL/6 mouse model at 0.1 mg/kg, po after 29 days relative to control; type: functional; outline: as §1
[12] = test system: Rattus norvegicus; assay: Induction of weight loss in diet induced obesity Wistar rat model at 0.1 mg/kg, po qd after 29 days relative to control; type: functional
[13] = test system: Mus musculus; assay: Induction of weight loss in diet induced obesity C57BL/6 mouse model at 0.03 mg/kg, po after 29 days relative to control; type: functional; outline: as §1
[14] = test system: Mus musculus; assay: Induction of weight loss in diet induced obesity C57BL/6 mouse model at 0.3 mg/kg, po after 29 days relative to control; type: functional; outline: as §1
[15] = test system: Brain; assay: Drug level in brain of diet-induced obesity C57BL/6 mouse model at 0.3 mg/kg, po; type: ADME, organism-based; set-up: dose 0.3 mg/kg, route oral; conditions: in vivo
[16] = test system: Mus musculus; assay: Reduction of food intake in diet induced obesity C57BL/6 mouse model at 0.03 mg/kg, po after 29 days; type: functional, organism-based; set-up: dose 0.03 mg/kg; outline: as §2
[17] = test system: Rattus norvegicus; assay: Induction of weight loss in diet induced obesity Wistar rat model at 0.3 mg/kg, po qd after 29 days relative to control; type: functional
[18] = test system: Mus musculus; assay: Reduction of food intake in diet induced obesity C57BL/6 mouse model at 0.1 mg/kg, po after 29 days; type: functional, organism-based; set-up: dose 0.1 mg/kg; outline: as §2
[19] = test system: Mus musculus; assay: Induction of weight loss in diet induced obesity C57BL/6 mouse model at 10 mg/kg, po qd relative to control; type: functional; outline: as §1
[20] = test system: Brain; assay: Drug level in brain of diet-induced obesity C57BL/6 mouse model at 10 mg/kg, po; type: ADME, organism-based; set-up: dose 10 mg/kg, route oral; conditions: in vivo

Cannabinoid receptor 2, sequence (P34972 whole entry): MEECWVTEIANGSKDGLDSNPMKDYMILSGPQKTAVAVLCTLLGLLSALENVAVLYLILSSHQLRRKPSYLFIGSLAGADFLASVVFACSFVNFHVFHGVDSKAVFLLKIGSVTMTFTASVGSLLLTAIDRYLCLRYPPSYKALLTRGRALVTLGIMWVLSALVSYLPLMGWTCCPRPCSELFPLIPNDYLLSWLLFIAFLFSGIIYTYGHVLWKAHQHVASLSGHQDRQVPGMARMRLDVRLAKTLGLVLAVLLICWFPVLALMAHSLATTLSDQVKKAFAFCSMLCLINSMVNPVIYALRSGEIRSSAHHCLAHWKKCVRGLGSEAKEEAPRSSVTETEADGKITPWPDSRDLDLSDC
T1 sequence (P21554 whole entry): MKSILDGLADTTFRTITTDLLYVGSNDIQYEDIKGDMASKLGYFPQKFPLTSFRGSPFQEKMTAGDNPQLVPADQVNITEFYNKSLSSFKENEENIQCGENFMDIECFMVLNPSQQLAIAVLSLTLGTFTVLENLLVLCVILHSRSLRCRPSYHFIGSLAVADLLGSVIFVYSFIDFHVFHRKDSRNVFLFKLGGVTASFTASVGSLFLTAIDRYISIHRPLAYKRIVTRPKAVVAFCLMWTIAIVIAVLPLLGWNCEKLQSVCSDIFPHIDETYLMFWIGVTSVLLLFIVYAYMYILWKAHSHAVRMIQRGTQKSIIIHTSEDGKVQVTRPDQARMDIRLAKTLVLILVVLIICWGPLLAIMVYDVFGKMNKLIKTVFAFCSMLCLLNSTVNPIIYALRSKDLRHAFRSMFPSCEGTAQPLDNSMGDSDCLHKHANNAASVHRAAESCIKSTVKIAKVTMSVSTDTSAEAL

Structure (SMILES)	IC50 [1] [nM]	IC50 [2] [nM]	Ratio IC50 [3]	also measured
Cc1c(C2=NC(C)(C)C(=O)N2C)nn(-c2ccc(Cl)cc2Cl)c1-c1ccc(Cl)cc1	3250	33.6	97	
COc1ccc(-c2c(C)c(C3=NC(=O)C(C)(C)N3C)nn2-c2ccc(Cl)cc2Cl)cc1	1060	212	5	
C=CCN1C(c2nn(-c3ccc(Cl)cc3Cl)c(-c3ccc(Cl)cc3)c2C)=NC(=O)C1(C)C	2880	249	12	
Cc1c(C2=NC(=O)C(C)(C)N2C2CC2)nn(-c2ccc(Cl)cc2Cl)c1-c1ccc(Cl)cc1	1950	95.2	21	
Cc1c(C(=O)NC(=O)C(C)(C)N(C)C)nn(-c2ccc(Cl)cc2Cl)c1-c1ccc(Cl)cc1		82.9	35	
CCc1c(C2=NC(=O)C(C)(C)N2C)nn(-c2ccc(Cl)cc2Cl)c1-c1ccc(Cl)cc1	2740	12.9	213	EC50 [4]: 9.8 nM
Cc1c(C2=NC(=O)C(C)(C)N2C)nn(-c2ccc(Cl)cc2Cl)c1-c1ccc(Cl)cc1	487	54.7	9	
CCCN1C(c2nn(-c3ccc(Cl)cc3Cl)c(-c3ccc(Cl)cc3)c2C)=NC(=O)C1(C)C	5510	854	7	
CCCCN1C(c2nn(-c3ccc(Cl)cc3Cl)c(-c3ccc(Cl)cc3)c2C)=NC(=O)C1(C)C	4760	1110	4	
Cc1c(C2=NC(=O)C(C)(C)N2Cc2ccccc2)nn(-c2ccc(Cl)cc2Cl)c1-c1ccc(Cl)cc1	5130	197	26	
CCc1c(C2=NC(C)(C)C(=O)N2C)nn(-c2ccc(Cl)cc2Cl)c1-c1ccc(Cl)cc1	4330	33.8	128	EC50 [4]: 65.5 nM
CN1C(c2nn(-c3ccc(Cl)cc3Cl)c(-c3ccc(Cl)cc3)c2C2CC2)=NC(=O)C1(C)C	822	43.9	19	
CCc1c(C2=NC(C)(C)C(=O)N2)nn(-c2ccc(Cl)cc2Cl)c1-c1ccc(Cl)cc1	10300	32.6	314	Activity [5]: Active; Drug uptake [6]: 1118 ng/g; Activity [7]: 27.4%; EC50 [4]: 20.2 nM; MED [8]: 0.1 mg/kg
CCc1c(C2=NC(=O)C(C)(C)N2C)nn(-c2ccc(Cl)cc2Cl)c1-c1ccc(Br)cc1	768	16.3	47	
Cc1c(C2=NC(C)(C)C(=O)N2)nn(-c2ccc(Cl)cc2Cl)c1-c1ccc(Cl)cc1	3500	53.4	66	
CCc1c(C2=NC(=S)C(C)(C)N2C)nn(-c2ccc(Cl)cc2Cl)c1-c1ccc(Cl)cc1	4750	12	396	Activity [9]: Active; Activity [10]: Active; Activity [11]: 19.4%; Activity [12]: 5.1%; Activity [13]: 14.7%; EC50 [4]: 5.1 nM; Activity [14]: 25.4%; Drug uptake [15]: 243 ng/g; Activity [16]: Active; MED [8]: 0.03 mg/kg; Activity [17]: 9.5%; Activity [18]: Active
CN1C(c2nn(-c3ccc(Cl)cc3Cl)c(-c3ccc(Cl)cc3)c2Br)=NC(=O)C1(C)C	1570	42.5	37	
Cc1c(C2=NC(=O)C(C)(C)N2C)nn(-c2ccc(Cl)cc2Cl)c1-c1ccc(C(F)(F)F)cc1	3970	15.9	250	EC50 [4]: 81 nM
Cc1c(C(=O)NN2CCCCC2)nn(-c2ccc(Cl)cc2Cl)c1-c1ccc(Cl)cc1 [RIMONABANT]				Activity [19]: 23.8%; Drug uptake [20]: 113 ng/g
CCc1c(C2=NC3(CCC3)C(=O)N2)nn(-c2ccc(Cl)cc2Cl)c1-c1ccc(Cl)cc1	3180	22.8	139	EC50 [4]: 12.3 nM
CCc1c(C2=NC3(CCCC3)C(=O)N2)nn(-c2ccc(Cl)cc2Cl)c1-c1ccc(Cl)cc1	1370	14.6	94	
CCc1c(C2=NC3(CCCCC3)C(=O)N2)nn(-c2ccc(Cl)cc2Cl)c1-c1ccc(Cl)cc1	497	12.3	40	
Cc1c(C2=NC(=O)C(C)(C)N2C)nn(-c2ccc(Cl)cc2Cl)c1-c1ccc(Br)cc1	1100	47.4	23	
CN1C(c2cc(-c3ccc(Cl)cc3)n(-c3ccc(Cl)cc3Cl)n2)=NC(=O)C1(C)C	7950	325	24	
CCN1C(c2nn(-c3ccc(Cl)cc3Cl)c(-c3ccc(Cl)cc3)c2C)=NC(=O)C1(C)C	1170	107	11	
Cc1c(C2=NC(=S)C(C)(C)N2C)nn(-c2ccc(Cl)cc2Cl)c1-c1ccc(Cl)cc1	901	6.3	143	EC50 [4]: 8.5 nM
